Drawing on ChEMBL document CHEMBL1151456, “Anaerobic NADH-fumarate reductase system is predominant in the respiratory chain of Echinococcus multilocularis, providing a novel target for the chemotherapy of alveolar echinococcosis” (Antimicrob Agents Chemother, 2008), this text covers IC50 and Activity for ten compounds.

The nature of experiment [1]: Inhibition of NADH fumarate reductase in Echinococcus multilocularis protoscolece. The gist of the method: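 Enriched mitochondrial fraction from Nemuro-strain protoscoleces, 80 μg protein/ml, in 30 mM potassium phosphate pH 7.4 with 1 mM MgCl2 at 25°C. Made anaerobic over 3 min with glucose oxidase, catalase and 10 mM β-D-glucose. NADH (100 μM) oxidation followed at 340 nm after starting with 5 mM fumarate. IC50 determined.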

Experiment [2] deals with Echinococcus multilocularis. As to the kind of experiment: Antiparasitic activity against Echinococcus multilocularis protoscolex assessed dead parasite at 50 uM after 5 days by trypan blue staining. Type of experiment: functional, organism-based.
Experiment [3] is described as follows: Inhibition of bovine heart mitochondrial NADH oxidase.
Experiment [4] has as its system Echinococcus multilocularis. The experiment in a line: Antiparasitic activity against Echinococcus multilocularis protoscolex at 5 uM after 5 days by trypan blue staining. It counts as functional, organism-based. A digest of the protocol: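 Protoscoleces of the Nemuro strain, freed of host material, kept in long-term maintenance medium in six-well plates at about 500 protoscoleces/ml, with half the medium replaced twice weekly. Compound added to the medium at 5 or 50 μM; the vehicle control was 0.5% (vol/vol) DMSO. Run in triplicate. Viability was scored microscopically on >170 protoscoleces per well by motility and trypan blue exclusion.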

In experiment [5] the test system is Echinococcus multilocularis. The experiment in a line: Antiparasitic activity against Echinococcus multilocularis protoscolex assessed as reduction of parasite viability at 50 uM by trypan blue staining. Type of experiment: functional, organism-based.

Structures are written as SMILES. pIC50: −log10 of the molar value. Active and inactive are the calls of the source. The rule behind the calls is not given here.

By pIC50 is commonly meant −log10 of the IC50, conventionally taken in molar units. Lower therefore signals a high IC50. On to `CC(C)(C)c1ccc(CCNc2ncnc3cc(N)ccc23)cc1`, for which the pIC50 in experiment [1] was 7.21.

`C=CC(=O)Nc1ccc2ncnc(NCCc3ccc(C(C)(C)C)cc3)c2c1` had a pIC50 in experiment [1] of 7.80. `COc1cccc2c(NCCc3ccc(C(C)(C)C)cc3)ncnc12` gave a pIC50 in experiment [1] of 7.32. Turning to `CC(C)(C)c1ccc(CCNc2ncnc3c(O)cccc23)cc1`, the result in experiment [2] and in experiment [5] was Active. The pIC50 is 6.64 in experiment [3] and 7.15 in experiment [1]. For the same compound, the result in experiment [4] was inactive. In experiment [1], `CC(C)(C)c1ccc(CCNc2ncnc3ccc(N)cc23)cc1` gave a pIC50 of 8.68. Turning to `C=C(C)[C@H]1Cc2c(ccc3c2O[C@@H]2COc4cc(OC)c(OC)cc4[C@@H]2C3=O)O1`, the outcome in experiment [4] was Active.

With `c1ccc2ncncc2c1` [QUINAZOLINE], the pIC50 in experiment [1] is 8.64.

In experiment [1], `CC(C)Oc1cccc2c(NCCc3ccc(C(C)(C)C)cc3)ncnc12` had a pIC50 of 6.04. On the same count and under the same terms, the value for `CCOc1cccc2c(NCCc3ccc(C(C)(C)C)cc3)ncnc12` was 5.39. Consider `CC(=O)Oc1ccccc1C(=O)Nc1ncc([N+](=O)[O-])s1`, for which, in experiment [4], the outcome was inactive.
